Active and inactive are the calls of the source.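 Rule for the calls, unless noted: active = viability loss from added drug above about 55%, and viability with drug at most 40%, in both replicates (limit read from the data, passing the limit was not always enough); inconclusive = both conditions met in only one replicate; inactive = neither replicate meets both conditions.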
What was measured:
[1] = HUVEC growth inhibition – cell-based, human, primary screen (AID 575;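 active = viability at or below 30% in both replicate assays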;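 note: 100% = median of untreated cell wells with 0.1% DMSO on each plate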); conditions: HUVEC proliferation, CellTiter-Glo luminescence, 72 h; at 10 µM; stronger effect = lower value
How it was run: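 material = primary HUVEC, no more than 12 passages | input = 1250 cells per well | controls = vehicle and MePR control wells | measured by = CTG luminescence | times = 72 h compound incubation | format = collagen-coated 384-well format | read-out = % viability vs DMSO wells | doses = single 10 µM dose, 0.1% DMSO, from 5x medium stock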

[2] = growth inhibitors of H69AR lung tumor, primary screen, human, duplicate replicates (AID 580;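 active = viability at or under a set limit in both replicates, limit being median viability minus 3 SD, cut at about 48% in these data, passing the limit was not always enough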;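 note: 100% = mean luminescence of untreated wells and 0% = no signal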); conditions: H69AR lung tumor cells viability, ATP luminescence, 72 h; at 10 µM; stronger effect = lower value
[3] = reversal of MRP1-mediated doxorubicin resistance, pilot screen, H69AR cells, doxorubicin co-treatment (AID 601); conditions: CellTiter-Glo, 72 h, at 10 µM; for differential viability (reversal): stronger effect = higher value
[4] = 384-well plate pilot, post-Golgi transport modulator project, inhibition of yeast transport mutant growth (AID 636; in the data active = inhibition above about 31%); conditions: absorbance 615 nm, about 18 h, stronger effect = higher value
[5] = growth suppression of yeast trafficking mutant, preliminary HTS, modulators of trafficking downstream of Golgi apparatus project, 1536-format plate, OD 615 nm (AID 637; in the data active = inhibition above about 30%); conditions: yeast transport mutant growth, absorbance 615 nm, 18 h; stronger effect = higher value
[6] = H69AR cells + 2 uM doxorubicin, measured here: viability with 2 uM doxorubicin, stronger effect = lower value
[7] = H69AR cells, compound alone cytotoxicity

Row | SMILES | viability [1] | viability [2] | differential viability (reversal) ([3]; H69AR cells + 2 uM doxorubicin) | viability [3, 6] [%] | viability [3, 7] [%] | inhibition [4] | inhibition [5]
1 | Cc1ccc(S(=O)(=O)Cn2nnnc2C(C(C)C)N2CCN(C(=O)c3ccco3)CC2)cc1 (stereo not drawn) | 94.8% (inactive) | 91.3% (inactive) | 8.2% (inactive) | 83.1 | 91.3 | -4% (inactive) | -4.29% (inactive)
2 | COC(=O)c1ccc(CSc2nc3ccccc3c(=O)n2Cc2ccco2)o1 | 81.2% (inactive) | 84.4% (inactive) | -7.85% (inactive) | 92.3 | 84.4 | -4.94% (inactive) | -1.11% (inactive)
3 | CCOCCCNC(=O)C1CCCN(S(=O)(=O)CC)C1 (stereo not drawn) | 115% (inactive) | 94.5% (inactive) | -3.11% (inactive) | 97.6 | 94.5 | -6.53% (inactive) | 2.06% (inactive)
4 | CC1CCN(c2nc3c(c(=O)n(C)c(=O)n3C)n2Cc2ccccc2)CC1 | 79.2% (inactive) | 88.1% (inactive) | 41.1% (inactive) | 47 | 88.1 | -2.27% (inactive) | 21.6% (inactive)
5 | CS(=O)(=O)N1CCN(C(=O)c2ccc(-c3ccccc3)cc2)CC1 | 96.7% (inactive) | 96.1% (inactive) | 10.2% (inactive) | 85.9 | 96.1 | -2.99% (inactive) | 8.25% (inactive)
6 | N#Cc1nc(COc2ccccc2)oc1NCCN1CCOCC1 | 108% (inactive) | 107% (inactive) | 11.7% (inactive) | 95 | 107 | -4.68% (inactive) | 10.5% (inactive)
7 | CC(=O)Nc1ccc(N2CCN(Cc3ccccc3F)CC2)cc1 | 88.8% (inactive) | 92.5% (inactive) | 8.67% (inactive) | 83.8 | 92.5 | -0.91% (inactive) | 1.11% (inactive)
8 | Cc1ccc(-c2nn3c(C)nnc3s2)cc1N | 83.5% (inactive) | 94.7% (inactive) | 16.5% (inactive) | 78.2 | 94.7 | -7.47% (inactive) | 3.33% (inactive)
9 | Cc1ccnc(NS(=O)(=O)c2ccc(N=CC3=C(O)CC(C)(C)CC3=O)cc2)n1 | 102% (inactive) | 97.1% (inactive) | -0.37% (inactive) | 97.5 | 97.1 | 0.92% (inactive) | -5.4% (inactive)
10 | Cn1c(=O)c(=O)n(C)c2cc(S(=O)(=O)N3CCCCC3)ccc21 | 111% (inactive) | 100% (inactive) | 16.1% (inactive) | 84.3 | 100 | -3.07% (inactive) | 0.16% (inactive)
11 | CCOC(=O)CSc1nnc(CNC(=O)c2ccc(S(=O)(=O)N3CCCC3)cc2)n1C | 99.1% (inactive) | 112% (inactive) | 28.2% (inactive) | 84 | 112 | -2.6% (inactive) | 0.63% (inactive)
12 | Cc1c(NC(=O)c2cnn3c2NC(c2ccco2)CC3C(F)(F)F)c(=O)n(-c2ccccc2)n1C (stereo not drawn) | 81.5% (inactive) | 103% (inactive) | 15.8% (inactive) | 87 | 103 | -2.47% (inactive) | 3.65% (inactive)
13 | COc1cccc(C(=O)CSc2nnc(COc3cccc4cccnc34)o2)c1 | 90.3% (inactive) | 81% (inactive) | -2.74% (inactive) | 83.7 | 81 | 4.87% (inactive) | -7.94% (inactive)
14 | O=C(C1CC2CCC1C2)N1CCN(Cc2ccc3c(c2)OCO3)CC1 (stereo not drawn) | 103% (inactive) | 99.2% (inactive) | 13.9% (inactive) | 85.3 | 99.2 | -4.68% (inactive) | 3.33% (inactive)
15 | O=C(CCCn1c(=O)c2sccc2n(CC(=O)NCc2ccco2)c1=O)NCc1ccco1 | 90.4% (inactive) | 100% (inactive) | 20% (inactive) | 80 | 100 | -2.86% (inactive) | 2.54% (inactive)
16 | CC(=O)Nc1ccc(S(=O)(=O)N2CCSC2c2ccccc2)cc1 (stereo not drawn) | 99.6% (inactive) | 91.5% (inactive) | 5.05% (inactive) | 86.4 | 91.5 | -1.82% (inactive) | 0.32% (inactive)
17 | CSc1ccccc1NC(=O)c1noc2c1CCC2 | 77.8% (inactive) | 90.2% (inactive) | 1.63% (inactive) | 88.5 | 90.2 | -3.38% (inactive) | -3.49% (inactive)
18 | O=C(NCC1CCCO1)c1cccc(N2CCCC2=O)c1 (stereo not drawn) | 90% (inactive) | 90.2% (inactive) | -0.795% (inactive) | 91 | 90.2 | -5.47% (inactive) | 1.9% (inactive)
19 | COc1ccc(Cl)cc1Nc1nc(NCCO)nc(N2CCCC2)n1 | 55.1% (inactive) | 89.3% (inactive) | -10.3% (inactive) | 99.6 | 89.3 | -7.57% (inactive) | 8.41% (inactive)
20 | COc1ccc(-c2nn3c(-c4cccc(C)c4)nnc3s2)cc1OC | 51.1% (inactive) | 35.2% (active) | -44% (inactive) | 79.2 | 35.2 | -0.4% (inactive) | -4.13% (inactive)

Row | SMILES | viability [1] | viability [2] | differential viability (reversal) ([3]; H69AR cells + 2 uM doxorubicin) | viability [3, 6] [%] | viability [3, 7] [%] | inhibition [4] | inhibition [5]
21 | Cn1c(=O)c(NC(=O)c2ccccc2)c2n(c1=S)CCCCC2 | 104% (inactive) | 90.8% (inactive) | -6.87% (inactive) | 97.6 | 90.8 | -2.99% (inactive) | 3.65% (inactive)
22 | O=C(CSc1nc(-c2ccc(F)cc2)cs1)N1CCOCC1 | 122% (inactive) | 94.4% (inactive) | 19.2% (inactive) | 75.2 | 94.4 | -0.92% (inactive) | 6.67% (inactive)
23 | Cc1nc(C)c(C(=O)C2=C(O)C(=O)N(CCCn3ccnc3)C2c2ccccc2)s1 (stereo not drawn) | 94.5% (inactive) | 95% (inactive) | 0.995% (inactive) | 94.1 | 95 | -0.13% (inactive) | -2.54% (inactive)
24 | O=C(CSCc1ccccn1)Nc1ccccc1 | 102% (inactive) | 94.4% (inactive) | 7.96% (inactive) | 86.4 | 94.4 | -5.07% (inactive) | -6.19% (inactive)
25 | Cc1ccc(C2C(C#N)=C(N)Oc3cc4c(cc32)OCO4)cc1 (stereo not drawn) | 48.4% (inactive) | 10.2% (active) | -44.2% (inactive) | 54.4 | 10.2 | -4.42% (inactive) | 1.27% (inactive)
26 | Cc1nc2ccc(NC(=O)NCc3ccco3)cc2s1 | 103% (inactive) | 90.6% (inactive) | 7.41% (inactive) | 83.2 | 90.6 | -4.67% (inactive) | 9.37% (inactive)
27 | C=CCSc1n[nH]c(-c2ccc(OC)cc2)n1 | 108% (inactive) | 90.3% (inactive) | 2.41% (inactive) | 87.9 | 90.3 | -4.53% (inactive) | -2.06% (inactive)
28 | O=C(O)c1cnn2c1NC(c1ccc(F)cc1)CC2C(F)(F)F (stereo not drawn) | 90.8% (inactive) | 97.6% (inactive) | 9.29% (inactive) | 88.3 | 97.6 | -6.32% (inactive) | 4.92% (inactive)
29 | O=C(NC1(C(F)(F)F)NC(=O)N(Cc2ccco2)C1=O)c1cccnc1 (stereo not drawn) | 109% (inactive) | 97.2% (inactive) | 2.34% (inactive) | 94.8 | 97.2 | -7.89% (inactive) | 1.11% (inactive)
30 | N#Cc1c(SCC(=O)N2CCOCC2)nsc1SCC(=O)N1CCOCC1 | 97.7% (inactive) | 97.2% (inactive) | 11.5% (inactive) | 85.7 | 97.2 | -1.3% (inactive) | -3.02% (inactive)
31 | CCn1nnc(NC(=O)c2ccccc2Br)n1 | 103% (inactive) | 99.9% (inactive) | 10.5% (inactive) | 89.4 | 99.9 | -8.93% (inactive) | 2.86% (inactive)
32 | Cc1cc(C)c(C#N)c(SCc2ccc(C#N)cc2)n1 | 44.7% (inactive) | 68.5% (inactive) | -7.06% (inactive) | 75.6 | 68.5 | -2.27% (inactive) | -2.86% (inactive)
33 | Cc1ccc2[nH]c(=O)c(CN(CCc3ccccc3)Cc3nnnn3CC3CCCO3)cc2c1 (stereo not drawn) | 77.1% (inactive) | 78.5% (inactive) | 0.205% (inactive) | 78.3 | 78.5 | 1.45% (inactive) | -5.87% (inactive)
34 | COc1ccc(C(=O)CSc2nnc(CNc3ccc(C)cc3C)o2)cc1 | 86.8% (inactive) | 82.2% (inactive) | 0.595% (inactive) | 81.6 | 82.2 | -2.76% (inactive) | 1.9% (inactive)
35 | Cc1ccc(NC(=O)c2ccco2)c(NC(=O)c2cccs2)c1 | 92% (inactive) | 88.8% (inactive) | -1.08% (inactive) | 89.9 | 88.8 | -3.73% (inactive) | 8.57% (inactive)
36 | CSc1ccccc1NC(=O)CN(Cc1ccccc1)S(C)(=O)=O | 82.7% (inactive) | 93.1% (inactive) | 7.95% (inactive) | 85.2 | 93.1 | -0.78% (inactive) | 10.6% (inactive)
37 | Cc1ccccc1OCCn1c(=O)oc2ccccc21 | 82.3% (inactive) | 91.5% (inactive) | 16.8% (inactive) | 74.7 | 91.5 | -5.07% (inactive) | 2.38% (inactive)
38 | CCOc1ccc(OCc2cccc(C(=O)N3CCCC3)c2)cc1 | 110% (inactive) | 92.9% (inactive) | 6.89% (inactive) | 86 | 92.9 | -4.13% (inactive) | -3.49% (inactive)
39 | CCOc1ccccc1NC(=O)CCSc1nc2n[nH]c(C)c2c(=N)n1-c1ccccc1Cl | 39.2% (inactive) | 16.9% (active) | 0.49% (inactive) | 16.4 | 16.9 | -3.03% (inactive) | -3.5% (inactive)
